In PMC12667952 (bioRxiv, 2025):
Positions count from the first letter of the chain named. “Also recorded” adds a separate entry of the source.

Tests used:
hGlyT2^W215F = target: T1, hGlyT2^W215F (Homo sapiens, UniProt Q9Y345, W215F); assay type: cell-based
T1 sequence (Q9Y345 1-797 W215F): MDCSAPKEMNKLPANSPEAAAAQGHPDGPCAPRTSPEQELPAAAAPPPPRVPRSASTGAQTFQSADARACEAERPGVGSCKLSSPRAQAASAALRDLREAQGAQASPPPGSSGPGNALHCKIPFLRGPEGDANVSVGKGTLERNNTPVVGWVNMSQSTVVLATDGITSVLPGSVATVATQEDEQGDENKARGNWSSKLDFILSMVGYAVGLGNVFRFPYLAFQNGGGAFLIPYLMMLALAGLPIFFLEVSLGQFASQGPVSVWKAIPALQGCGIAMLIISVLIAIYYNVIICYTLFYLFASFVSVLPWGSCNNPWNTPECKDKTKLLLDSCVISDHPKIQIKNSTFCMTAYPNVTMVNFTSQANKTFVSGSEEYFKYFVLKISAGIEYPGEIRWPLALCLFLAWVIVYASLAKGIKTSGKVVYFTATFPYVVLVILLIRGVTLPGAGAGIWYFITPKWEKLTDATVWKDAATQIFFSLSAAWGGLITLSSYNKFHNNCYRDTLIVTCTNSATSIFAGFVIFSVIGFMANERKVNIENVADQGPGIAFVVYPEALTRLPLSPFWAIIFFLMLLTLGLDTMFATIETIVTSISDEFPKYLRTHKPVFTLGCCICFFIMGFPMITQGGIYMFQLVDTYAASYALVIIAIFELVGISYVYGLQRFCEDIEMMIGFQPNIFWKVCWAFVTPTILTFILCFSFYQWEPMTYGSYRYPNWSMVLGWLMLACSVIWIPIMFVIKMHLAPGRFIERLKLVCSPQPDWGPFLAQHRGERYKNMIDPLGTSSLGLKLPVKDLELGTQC

hGlyT2^D633E [1] = target: T2, hGlyT2^D633E (Homo sapiens, UniProt Q9Y345, D633E); assay type: cell-based
T2 sequence (Q9Y345 1-797 D633E): T1 sequence (Q9Y345 1-797 W215F) with F215W, D633E

hGlyT2^WT = target: T3, hGlyT2^WT (Homo sapiens, UniProt Q9Y345); experiment: Reversibility; assay type: cell-based; settings: washout, hGlyT2^WT
T3 sequence (Q9Y345 1-797): T1 sequence (Q9Y345 1-797 W215F) with F215W
Summary of the method: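 Xenopus oocytes injected with 20 ng hGlyT2 WT cRNA and held 3–6 days at 18 °C. Glycine currents recorded by two-electrode voltage clamp at −60 mV. Test compound applied at a single concentration (10 μM maximum), then washed out. Recovery of 30 µM glycine-evoked currents followed to 30 min, normalised to pre-inhibitor current. n ≥ 5 from at least two frogs.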

hGlyT2^D633E [2] = target: T2, hGlyT2^D633E; experiment: Reversibility; assay type: cell-based
naïve mice = experiment: Accelerating rotarod, motor coordination in naïve mice; assay type: in vivo, mouse
Summary of the method: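 Naïve mice trained for 3 days on an accelerating rotarod with large cylinders (3 sessions/day at 30-min intervals, 5 min acclimatisation each day), speed rising from 4 to 20 rpm over 180 s. Test compound given i.p. in 5% Solutol in PBS. Tested at t = 0 and 30, 60, 90, 120 and 180 min post-dose. Performance normalised to % baseline.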

C57BL/6J mice = experiment: Conditioned place preference; assay type: in vivo, mouse; settings: 50 and 150 mg/kg, i.p.

CN(C)C1(CNC(=O)c2ccc3c(c2)CCN3C(=O)c2ccccc2)CCOCC1 [RPI-GLYT2–82, 1-benzoyl-N-((4-(dimethylamino)tetrahydro-2H-pyran-4-yl)methyl)indoline-5-carboxamide]
IC50 (hGlyT2^W215F): > 10 µM
IC50 (hGlyT2^D633E [1]): > 10 µM
Reduction in potency of inhibition, D633E versus WT (hGlyT2^D633E [1]): > 18 fold
Reversibility of inhibition (recovery of glycine-induced currents) (hGlyT2^WT): recovered to pre-inhibition levels within five minutes
Washout of inhibitor from hGlyT2^D633E (hGlyT2^D633E [2]): almost immediate
Adverse neuromotor effects or muscle weakness (rotarod, grip strength, sedation) (naïve mice; 50 mg/kg analgesic dose): not associated with adverse neuromotor effects or muscle weakness
Rotarod performance (naïve mice; 250 mg/kg): transient reduction in rotarod performance
Initial reduction in baseline rotarod performance (naïve mice; 250 mg/kg i.p., restored over the 90-minute time course): 61%
Preference for the paired chamber (C57BL/6J mice): did not increase preference; also recorded: no significant preference
